Assay outcomes: PubChem, several laboratories
dFosB act-1: activators of delta FosB homodimer, primary screen, biochemical, fluorescence polarization, TAMRA-CDK5 oligo, single point. Protein FosB (Mus musculus), P13346. purified delta FosB; percent of positive-control signal above neutral wells. activation, % at 25 µM. 340,000 compounds, 0.99% hits;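 active = mean activation above about 17%, with every replicate also reaching it, limit read from the data, passing the limit was not always enough; inconclusive = only one of the two conditions met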
NTR1 ag: agonists of human NTR1, primary screen, imaging, U2OS cells, beta-arrestin-GFP, high content; Neurotensin receptor type 1 (Homo sapiens), P30989; NTR1-U2OS beta-arrestin-GFP spot imaging, agonist mode; activation, % at 20 µM; 330,000 compounds, 0.17% hits; AID 493036, 2011;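 active = activation at or above 40% of the spot to cytoplasm intensity ratio, with at least 20 cells analyzed; inconclusive = wells under 20 cells, flagged as cytotoxic or low count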
Target sequence (P30989 whole entry, looked up): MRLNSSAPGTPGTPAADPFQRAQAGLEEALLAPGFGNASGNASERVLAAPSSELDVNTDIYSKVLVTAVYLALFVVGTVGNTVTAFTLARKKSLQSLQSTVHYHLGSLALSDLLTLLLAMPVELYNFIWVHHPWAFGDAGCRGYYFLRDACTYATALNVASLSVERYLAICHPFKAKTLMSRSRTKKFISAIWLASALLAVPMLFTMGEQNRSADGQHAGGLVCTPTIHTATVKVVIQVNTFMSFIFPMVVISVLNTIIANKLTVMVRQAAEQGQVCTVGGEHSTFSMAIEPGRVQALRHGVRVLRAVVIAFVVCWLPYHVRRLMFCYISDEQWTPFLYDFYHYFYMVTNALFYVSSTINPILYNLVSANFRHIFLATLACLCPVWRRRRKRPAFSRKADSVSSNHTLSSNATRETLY
CAL PDZ FP-1: CAL PDZ peptide-binding inhibitors, primary screen, biochemical, fluorescence polarization, Cer-tagged CAL PDZ, HTS; inhibition, % at 20 µM; 330,000 compounds, 0.02% hits; purified CAL PDZ, TMR-peptide fluorescence polarization, 1 h; AID 504414, 2011;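 active = highest replicate inhibition of at least 40%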
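Control set: unlabelled peptide and DMSO controls / Material: purified CerCALP PDZ construct / Timing: 1 h incubation at room temperature before polarization reading / Doses: 20 µM, one dose / Detection: fluorescence polarization (mP)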
PKA-R1A activ: activators of PKA-R1A holoenzyme, primary screen, biochemical, fluorescence polarization, Cy5-IP20, bovine R1A, mouse PKAc | PKA-R1A dissociation; scaled: DMSO 0%, 113 µM cGMP 100% | activation, % at 11.4 µM | 340,000 compounds, 0.083% hits;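 active = percent activation above the mean of all tested compounds plus 3 SD, cut at about 19% in these data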;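 note: higher means more PKAc released from R1A so a rise in polarization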
PKA-R2B activ: activators of PKA-R2B holoenzyme, primary screen, biochemical, fluorescence polarization, Cy5-IP20, human. PKA-R2B holoenzyme dissociation; R2B truncated from residue 108, S112A mutant; 0% DMSO only, 100% 113 µM cGMP. activation, % at 11.4 µM. 340,000 compounds, 0.079% hits. AID 504700, 2011;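 active = activation above a cutoff set at the mean over all compounds plus 3 SD, cut at about 18% in these data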;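 note: higher means more holoenzyme dissociation and a rise in polarization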
CAL PDZ FP-2: untagged CAL PDZ binding inhibitors, primary screen, biochemical, fluorescence polarization, HTS. purified CAL PDZ, TMR-peptide fluorescence polarization, 1 h. inhibition, % at 24.9 µM. 300,000 compounds, 0.92% hits;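 active = mean inhibition of at least 30% with at least half of replicates also reaching 30%; inconclusive = no clear call, values can overlap the other calls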
dFosB act-2: activators of mouse delta FosB DNA binding, confirmation, biochemical, fluorescence polarization, TAMRA-CDK5 oligo, cherry-picked samples | shares compounds with dFosB act-1 | purified delta FosB; normalised: neutral wells 0, positive control 100 | activation, % at 24.9 µM | 2,400 tested, under 10 active | AID 588690, 2011;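 active = highest replicate activation at or above 34% and every replicate reaching that threshold; inconclusive = meets only one of the two criteria; inactive = meets neither criterion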;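 note: higher polarization means more probe DNA bound by delta FosB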
Large screens that a line does not name were inactive (follow-up assays come after a bar, where shown). Rows were chosen to be rich in hits. Some 2% of all compounds tested hit in one or more screens of this group.

Cc1ccc(Cn2ccc(NC(=O)c3noc4c3CCc3ccccc3-4)n2)cc1	none
CCc1ccc(NC(=O)Cn2c(=O)c3cccn3c3ccccc32)cc1	dFosB act-1 32 (no result: CAL PDZ FP-2) | dFosB act-2 inactive
O=C(/C=C/c1ccccc1Cl)Nc1ccc2c(c1)C(=O)NC2=O	dFosB act-1 20 | dFosB act-2 inactive
Cc1ccc(C)c(NC(=O)C2CC3c4ccccc4C2c2ccccc23)c1 (centres undefined)	dFosB act-1 40 | dFosB act-2 inactive
O=C(Nc1ccc(-n2cnnn2)cc1)c1cccc(S(=O)(=O)N2CCCC2)c1	none
COc1ccccc1-c1oc2ccccc2c1C#CC1(N)CCCCC1	dFosB act-1 24 | dFosB act-2 inactive
O=C(c1ccccc1)N1CCN(CC(O)COCC2CC=CCC2)CC1 (centres undefined)	none
Nc1ccn(CCCN2CCN(C(=O)C3CC3)CC2)c(=O)n1	none (no result: dFosB act-1, NTR1 ag, CAL PDZ FP-1, CAL PDZ FP-2)
CN(C)CCCN1C(=O)c2cccc3c(Br)ccc(c23)C1=O	dFosB act-1 32 | dFosB act-2 inactive
O=C(NC1CCCCC1)c1ccc(CNc2nc(=S)[nH]c3ccccc23)cc1	dFosB act-1 19 | dFosB act-2 inactive
O=C(Nc1cnccn1)Nc1ccc(Cl)cc1Cl	dFosB act-1 34 | dFosB act-2 inactive
COc1cc(/C=N/NC(=O)c2cc(C3CC3)[nH]n2)cc(OC)c1OC	dFosB act-1 20.5 | dFosB act-2 inactive
COc1ccc(/C=N/Nc2cc(C)nc3c(C)cccc23)cc1	none
Cc1ccccc1OCC(O)CN1CCN(CCN2C(=O)c3cccc4cccc(c34)C2=O)CC1 (centres undefined)	dFosB act-1 49.9 | dFosB act-2 inactive
COc1ccc(S(=O)(=O)N(C)C[C@H]2Oc3c(NC(=O)Nc4ccc(C(F)(F)F)cc4)cccc3C(=O)N([C@H](C)CO)C[C@@H]2C)cc1	dFosB act-1 66 | dFosB act-2 inactive
Cc1ccc(O)c(C(=O)c2cc(C#N)c3nc4ccccc4n3c2)c1	dFosB act-1 24 | dFosB act-2 inactive
O=C(CN(C1CCCCC1)S(=O)(=O)c1ccc(F)cc1)NCC1CCCO1 (centres undefined)	none (no result: NTR1 ag, CAL PDZ FP-2)
NC(=O)Cn1c(=O)n(C2CCCCC2)c(=O)c2c3c(sc21)CCCCC3	dFosB act-1 44 | dFosB act-2 inactive
OC(CNCCc1ccc(C(F)(F)F)cc1)COc1cccc2ccccc12 (centres undefined)	none
CCC(C(=O)OCC(=O)NC1CCS(=O)(=O)C1)c1ccccc1 (centres undefined)	none
COc1ccc2cc1Oc1ccc(cc1)C[C@H]1c3cc(c(OC)cc3CCN1C)Oc1c(OC)c(OC)cc3c1[C@H](C2)N(C)CC3	dFosB act-1 26 | dFosB act-2 inconclusive
C/C=C/C=C/C(=O)Nc1nccs1	none
COc1cc(NC(=O)c2cc(S(=O)(=O)N3CCCCC3)c[nH]2)cc(OC)c1	dFosB act-1 100 (no result: CAL PDZ FP-2) | dFosB act-2 inactive
C=CCc1c(C)nc2c(-c3ccccc3)cnn2c1N1CCOCC1	none (no result: NTR1 ag, CAL PDZ FP-1)
Cc1cc(C)n(CC(O)Cn2c3ccc(Cl)cc3c3cc(Cl)ccc32)c(=O)n1 (centres undefined)	dFosB act-1 25 | dFosB act-2 inactive
CCN1/C(=C\C=C2\C(=O)N(c3ccccc3)C(=S)N2C)Sc2ccccc21	dFosB act-1 27.8 (no result: NTR1 ag) | dFosB act-2 inactive
Cc1cccc(NC(=O)c2cc(-c3cc(C)c(C)cc3O)n[nH]2)c1	none
Oc1[nH]c2ccccc2c1N=Nc1ccccn1	none (no result: NTR1 ag)
CC(C)NC(=O)N(C)C[C@H]1Oc2c(NC(=O)C3CC3)cccc2C(=O)N([C@H](C)CO)C[C@@H]1C	none
Cc1ccc(-n2ccnc2SCC(=O)c2c(N)n(C3CC3)c(=O)[nH]c2=O)cc1C	none (no result: CAL PDZ FP-2)
CCC(C)N(C(=O)CSc1nc(-c2cccs2)nc2ccccc12)C1CCS(=O)(=O)C1 (centres undefined)	none (no result: NTR1 ag)
Cc1ccc(S(=O)(=O)N2CCOCC2)cc1C(=O)NCC1CCCCC1	none (no result: CAL PDZ FP-2)
CN(c1ccccc1)S(=O)(=O)c1ccc(NC(=O)CC(=O)c2ccccc2)cc1	none (no result: NTR1 ag)
Cc1[nH]c2ccccc2c1C(=O)COC(=O)C1CC(O)CN1S(=O)(=O)c1ccc(Cl)cc1 (centres undefined)	none (no result: CAL PDZ FP-2)
C=CCNC(=O)C1CC(=O)N(c2ccc(OCC(=O)Nc3ccc(Cl)c(C(F)(F)F)c3)cc2)C1 (centres undefined)	dFosB act-1 27.0 | dFosB act-2 inactive
CC(C)Cc1nnc(NC(=O)CCC(=O)NCc2ccccc2Cl)s1	dFosB act-1 19 | dFosB act-2 inactive
N#CCc1nn(-c2ccc(Cl)cc2)c(N)c1C#N	none
CCc1ccc(NC(=O)CCn2c(=O)c3cccn3c3ccccc32)cc1	none
COC(=O)c1ccc(COc2ccc(/C=C(\C#N)c3nc4ccccc4[nH]3)cc2OC)o1	none (no result: CAL PDZ FP-2)
CC(C)C#Cc1cnc2c(c1)C(=O)N([C@H](C)CO)C[C@@H](C)[C@H](CN(C)C(=O)Nc1ccccc1F)O2	none (no result: dFosB act-1, NTR1 ag, CAL PDZ FP-1, CAL PDZ FP-2)
O=C(CSc1nnc(SCc2ccc(Cl)cc2)s1)N/N=C/c1c[nH]c2ccccc12	dFosB act-1 38 (no result: NTR1 ag) | dFosB act-2 inactive
COc1ccc(C(=O)Nn2c(SCC(=O)N3CCC(C)CC3)nc3ccccc3c2=O)cc1	dFosB act-1 29 | dFosB act-2 inactive
CC/C(=N\Nc1ccnc2cc(Cl)ccc12)c1ccc(O)cc1	none
O=C(CN1C(=O)NC2(CCc3ccccc3C2)C1=O)Nc1ccc(Cl)cc1F (centres undefined)	dFosB act-1 40.1 | dFosB act-2 inactive
Cc1ccc(NC(=O)CCNS(=O)(=O)c2ccccc2)cc1S(=O)(=O)N1CCOCC1	none
CCCOc1ccc(C2c3c(oc4cc(C)c(C)cc4c3=O)C(=O)N2CCCN(C)C)cc1 (centres undefined)	dFosB act-1 28.2 (no result: CAL PDZ FP-2) | dFosB act-2 inactive
O=C(C1CC1)N(CCc1ccccc1)Cc1nc2ccccc2c(=O)[nH]1	none
